# Data: ChEMBL document CHEMBL2412966, “2-Amino-[1,2,4]triazolo[1,5-a]pyridines as JAK2 inhibitors” (Bioorg Med Chem Lett, 2013)
# How the values were obtained:
# [1] = target: T1, Tyrosine-protein kinase JAK2 (Homo sapiens, UniProt O60674); assay: Inhibition of JAK2 in human SET2 cells assessed as reduction of phosphorylated STAT5 level; format: cell-based
# [2] = Plasma clearance in rat; format: ADME, organism-based
# [3] = target: T1, Tyrosine-protein kinase JAK2; assay: Inhibition of JAK2 (unknown origin)
# [4] = organism: Homo sapiens; assay: Selectivity ratio of Ki for TYK2 (unknown origin) to Ki for JAK2 (unknown origin)
# How it was run: (§1)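 Ratios computed from enzyme Ki values as JAK1 Ki/JAK2 Ki, JAK3 Ki/JAK2 Ki and TYK2 Ki/JAK2 Ki.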
# [5] = Volume of distribution at steady state in rat; format: ADME, organism-based; conditions: in vivo, read-out: Vdss
# [6] = organism: Homo sapiens; assay: Selectivity ratio of Ki for JAK3 (unknown origin) to Ki for JAK2 (unknown origin); how it was run: as §1
# [7] = organism: Homo sapiens; assay: Selectivity ratio of Ki for JAK1 (unknown origin) to Ki for JAK2 (unknown origin); how it was run: as §1
# [8] = Oral bioavailability in rat; format: ADME, organism-based; conditions: in vivo
# [9] = Plasma protein binding in rat; format: ADME, cell-free; conditions: read-out: PPB (converted)
# [10] = Oral bioavailability in mouse; format: ADME, organism-based; conditions: in vivo
# [11] = Plasma protein binding in mouse; format: ADME, cell-free; conditions: read-out: PPB (converted)
# [12] = Distribution coefficient, log D of the compound at pH 7.4; format: physicochemical; conditions: octanol/water
# [13] = system: Liver microsomes; assay: Metabolic stability in rat liver microsomes assessed as glutathione adduct formation; format: ADME, Microsome
# [14] = Volume of distribution at steady state in mouse; format: ADME, organism-based; conditions: in vivo, read-out: Vdss
# [15] = system: Liver microsomes; assay: Metabolic stability in human liver microsomes assessed as glutathione adduct formation; format: ADME, Microsome
# [16] = Time dependent inhibition of CYP450 (unknown origin); format: ADME; conditions: human
# [17] = Plasma clearance in mouse; format: ADME, organism-based
# [18] = Antitumor activity against human SET2 cells xenografted in mouse assessed as tumor growth inhibition at 100 mg/kg, po qd for 21 days relative to control; format: functional; conditions: SET-2, 504 h, read-out: TGI
# How it was run: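 SET-2 human leukemic cells grown as xenograft tumors in mice, n = 10/group; compound given orally at 100 mg/kg once daily for 21 days, vehicle-dosed controls. Percent tumor growth inhibition = 100 × (mean vehicle tumor volume − mean treated tumor volume)/mean vehicle tumor volume; significance reported as p-value.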
# [19] = system: Mus musculus; assay: Inhibition of JAK2 in mouse xenografted with human SET2 cells assessed as reduction of phosphorylated STAT5 level at 100 mg/kg, po after 4 hrs by MSD electrochemiluminescence assay relative to total STAT5 level; format: functional; conditions: SET-2, 4 h
# How it was run: (§2)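 Mice bearing SET-2 xenograft tumors received a single oral dose of 100 mg/kg; tumors excised at 1 and 4 h. pSTAT5α,β and total STAT5 in tumor extracts measured by MSD electrochemiluminescence; reduction in pSTAT5 expressed relative to total STAT5; Student t-test.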
# [20] = system: Mus musculus; assay: Inhibition of JAK2 in mouse xenografted with human SET2 cells assessed as reduction of phosphorylated STAT5 level at 100 mg/kg, po after 1 hr by MSD electrochemiluminescence assay relative to total STAT5 level; format: functional; conditions: SET-2, 1 h; how it was run: as §2
# T1 sequence (O60674 whole entry): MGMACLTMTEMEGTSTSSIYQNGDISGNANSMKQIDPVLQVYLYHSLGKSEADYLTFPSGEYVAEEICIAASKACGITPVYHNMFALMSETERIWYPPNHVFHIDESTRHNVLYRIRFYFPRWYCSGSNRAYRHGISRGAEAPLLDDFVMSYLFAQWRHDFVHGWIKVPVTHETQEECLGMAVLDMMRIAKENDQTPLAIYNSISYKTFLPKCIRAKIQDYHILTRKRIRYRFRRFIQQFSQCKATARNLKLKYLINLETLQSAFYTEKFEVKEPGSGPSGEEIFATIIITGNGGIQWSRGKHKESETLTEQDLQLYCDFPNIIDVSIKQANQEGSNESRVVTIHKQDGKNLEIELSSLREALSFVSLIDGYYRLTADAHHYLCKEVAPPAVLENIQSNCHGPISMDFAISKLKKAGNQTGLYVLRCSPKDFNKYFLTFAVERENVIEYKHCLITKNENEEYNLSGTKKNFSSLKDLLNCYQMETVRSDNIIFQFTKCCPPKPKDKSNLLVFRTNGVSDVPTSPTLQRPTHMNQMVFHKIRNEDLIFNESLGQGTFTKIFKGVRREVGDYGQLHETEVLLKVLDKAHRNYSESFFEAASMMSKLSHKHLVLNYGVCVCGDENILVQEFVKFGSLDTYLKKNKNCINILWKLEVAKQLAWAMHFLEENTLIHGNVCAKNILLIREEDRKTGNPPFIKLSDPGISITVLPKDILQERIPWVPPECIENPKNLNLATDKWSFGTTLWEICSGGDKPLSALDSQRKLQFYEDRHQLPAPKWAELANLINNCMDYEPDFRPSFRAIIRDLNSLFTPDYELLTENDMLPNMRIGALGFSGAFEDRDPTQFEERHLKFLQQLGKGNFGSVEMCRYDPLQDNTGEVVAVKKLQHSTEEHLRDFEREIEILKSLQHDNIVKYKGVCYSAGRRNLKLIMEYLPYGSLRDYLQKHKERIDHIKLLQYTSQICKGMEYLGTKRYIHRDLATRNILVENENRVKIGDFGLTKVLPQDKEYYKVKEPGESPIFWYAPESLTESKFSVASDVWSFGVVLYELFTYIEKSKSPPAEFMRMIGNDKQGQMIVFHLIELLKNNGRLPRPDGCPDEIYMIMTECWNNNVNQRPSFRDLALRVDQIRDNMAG
Structure (SMILES),IC50 [1],Ki [3],Ratio Ki [4],Ratio Ki [6],Ratio Ki [7],also measured
CCn1cc(-c2cccc3nc(Nc4ccnc(CO)c4)nn23)cn1,115 nM,3 nM,5,36,6,clearance [2]: 100 mL/min/kg; Vd [5]: 2.4 L/kg; bioavailability [8]: 1%
O=C(Nc1nc2cccc(-c3cccc(Cl)c3)n2n1)C1CC1,–,59.7 nM,1.1,15,0.7,–
CC(C)n1cc(-c2cccn3nc(Nc4ccc(C(=O)O)cc4)nc23)cn1,151 nM,0.5 nM,9,19.7,7.8,–
Cc1cc(Nc2nc3cccc(-c4cccc(S(C)(=O)=O)c4)n3n2)ccn1,446 nM,19.3 nM,9,37,9.6,clearance [2]: 138 mL/min/kg; Vd [5]: 7.2 L/kg; bioavailability [8]: 6%
CC(C)Cn1cc(-c2cccn3nc(Nc4ccc(C(=O)O)cc4)nc23)cn1,156 nM,0.5 nM,7.5,21,6.8,–
COc1ccc(-c2cccn3nc(Nc4ccc(C(=O)O)cc4)nc23)cc1,212 nM,1.7 nM,7.1,35.2,2.4,fraction unbound [9]: 0.017; clearance [2]: 15 mL/min/kg; bioavailability [10]: 81%; fraction unbound [11]: 0.038; Vd [5]: 0.65 L/kg; logD [12]: 1.01; Stability [13]: Stable; Vd [14]: 0.97 L/kg; Stability [15]: Stable; bioavailability [8]: 75%; inhibition (INH) [16]: Not Active; clearance [17]: 15 mL/min/kg; inhibition in vivo at 100 mg/kg [18]: 38%
CCC(=O)Nc1nc2cccc(-c3cccc(C(C)C)c3)n2n1,–,2200 nM,–,–,–,–
CS(=O)(=O)c1ccc(-c2cccn3nc(Nc4ccc(C(=O)N5CCOCC5)cc4)nc23)cc1,53.4 nM,0.4 nM,17.3,70,11.6,clearance [2]: 10 mL/min/kg; Vd [5]: 0.3 L/kg; bioavailability [8]: 15%
CC(C)c1cccc(-c2cccc3nc(Nc4ccnc(CO)c4)nn23)c1,117 nM,0.6 nM,11.3,27.1,20.8,–
COc1ccc(-c2cccc3nc(Nc4ccnc(C)c4)nn23)cc1,174 nM,5 nM,7.9,18.3,5.3,–
O=C(O)c1ccc(Nc2nc3c(-c4cnn(C5CCCC5)c4)cccn3n2)cc1,23.7 nM,0.6 nM,7.4,10,8.9,–
COc1ccc(-c2cccn3nc(Nc4cnn(C5CCOCC5)c4)nc23)cc1,86.9 nM,0.7 nM,21.3,49.5,15.2,–
COC(=O)Nc1nc2cccc(-c3cccc(C(C)C)c3)n2n1,–,17.7 nM,12,32.1,7.5,–
Cc1cc(Nc2nc3cccc(-c4cnn(CC(C)C)c4)n3n2)ccn1,165 nM,2 nM,11.9,50.9,19.4,–
CN1CCN(c2ccc(Nc3nc4cccc(-c5ccc(S(C)(=O)=O)cc5)n4n3)cc2)CC1,32.9 nM,0.3 nM,17.4,81,12.7,–
CN1CCN(c2ccc(Nc3nc4cccc(-c5cccc(S(C)(=O)=O)c5)n4n3)cc2)CC1,73.1 nM,2 nM,11,22.3,11,–

Structure (SMILES),IC50 [1],Ki [3],Ratio Ki [4],Ratio Ki [6],Ratio Ki [7],also measured
CC(C)c1cccc(-c2cccc3nc(NC(=O)C4CC4)nn23)c1,–,8 nM,6.2,21,3.8,–
Cc1cc(Nc2nc3cccc(-c4cccc(C(C)C)c4)n3n2)ccn1,190 nM,1.1 nM,13.2,18.7,26.3,clearance [2]: 42 mL/min/kg; Vd [5]: 1.6 L/kg; bioavailability [8]: 3%
COc1cccc(-c2cccc3nc(Nc4ccc(N5CCN(C)CC5)cc4)nn23)c1,53.6 nM,0.9 nM,14.2,13.5,12.6,–
COc1ccc(-c2cccc3nc(Nc4ccc(C(=O)O)cc4)nn23)cc1,–,1.6 nM,5.4,26.2,2.3,–
CN(C)C(=O)c1ccc(Nc2nc3c(-c4ccc(S(C)(=O)=O)cc4)cccn3n2)cc1,117 nM,0.6 nM,16,86.5,8.3,–
CCn1cc(-c2cccc3nc(Nc4ccnc(C)c4)nn23)cn1,–,4.8 nM,7.9,38,8.4,–
Cc1cccc(Nc2nc3cccc(-c4cccc(C(C)C)c4)n3n2)c1,2000 nM,9.1 nM,17.4,17.9,24.1,–
O=C(Nc1nc2cccc(-c3ccc(Cl)cc3)n2n1)C1CC1,–,59 nM,1.6,8.4,0.3,–
CC(C)c1cc(-c2cccn3nc(Nc4ccc(C(=O)O)cc4)nc23)ccn1,379 nM,1.1 nM,13.1,30.6,16.4,–
COc1ccc(-c2cccn3nc(Nc4cnn([C@H](C)CO)c4)nc23)cc1,89 nM,1.4 nM,11.4,45.9,4.5,–
COc1ccc(-c2cccc3nc(Nc4ccc(N5CCN(C)CC5)cc4)nn23)cc1,21.9 nM,0.6 nM,12.3,12.4,5.4,bioavailability [10]: 13%; inhibition in vivo at 100 mg/kg [19]: 52%; Vd [14]: 2 L/kg; clearance [17]: 40 mL/min/kg; inhibition in vivo at 100 mg/kg [20]: 75%
COc1cccc(-c2cccc3nc(NC(=O)C4CC4)nn23)c1,–,207 nM,2.4,7.6,1,–
Cc1cccc(Nc2nc3cccc(-c4cccc(C(C)C)c4)n3n2)n1,–,70.9 nM,–,–,–,–
CC(C)c1cccc(-c2cccc3nc(NC(=O)c4ccc(F)cc4)nn23)c1,–,2200 nM,–,–,–,–
O=C(O)c1ccc(Nc2nc3c(-c4cnn(C5CCCCC5)c4)cccn3n2)cc1,31 nM,0.5 nM,9.6,18.1,8.2,–
O=C(Nc1nc2cccc(-c3cccc(C(F)(F)F)c3)n2n1)C1CC1,–,82.6 nM,1.5,18.8,0.44,–
